Key:
[1] = biological target: T1, Amine oxidase [flavin-containing] A (Homo sapiens, UniProt P21397); assay: Inhibition of human recombinant MAO-A preincubated for 30 mins followed by p-tyramine hydrochloride addition measured after 30 mins by Amplex red fluorescence based spectrophotometry
T1 sequence (P21397 whole entry): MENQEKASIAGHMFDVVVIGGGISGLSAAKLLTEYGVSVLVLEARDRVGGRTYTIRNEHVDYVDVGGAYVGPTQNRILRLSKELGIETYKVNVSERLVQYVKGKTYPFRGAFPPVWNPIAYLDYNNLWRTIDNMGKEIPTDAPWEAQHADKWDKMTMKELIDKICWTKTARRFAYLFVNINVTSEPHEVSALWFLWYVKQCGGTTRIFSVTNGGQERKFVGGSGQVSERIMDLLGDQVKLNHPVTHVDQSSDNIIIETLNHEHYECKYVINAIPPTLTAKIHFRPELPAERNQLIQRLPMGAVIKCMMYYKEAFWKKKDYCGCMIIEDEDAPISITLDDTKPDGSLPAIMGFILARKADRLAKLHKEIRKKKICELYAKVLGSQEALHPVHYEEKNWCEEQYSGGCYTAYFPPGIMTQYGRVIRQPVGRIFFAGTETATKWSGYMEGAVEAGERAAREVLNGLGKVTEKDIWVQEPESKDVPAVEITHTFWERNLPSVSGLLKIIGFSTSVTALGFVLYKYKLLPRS
Procedure, shortened: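 hrMAO-A at 0.36 U/mL preincubated with serial inhibitor dilutions for 30 min at 37 °C. Reaction started by adding 1 mM tyramine, 0.04 U/mL HRP and Amplex UltraRed in 0.25 mM sodium phosphate pH 7.4 (final). Resorufin fluorescence read at 530/590 nm for at least 30 min. No-compound activity set as 100%. Interference checked without enzyme.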

[2] = biological target: T2, Amine oxidase [flavin-containing] B (Homo sapiens, UniProt P27338); assay: Inhibition of human recombinant MAO-B preincubated for 30 mins followed by p-tyramine hydrochloride addition measured after 30 mins by Amplex red fluorescence based spectrophotometry
T2 sequence (P27338 whole entry): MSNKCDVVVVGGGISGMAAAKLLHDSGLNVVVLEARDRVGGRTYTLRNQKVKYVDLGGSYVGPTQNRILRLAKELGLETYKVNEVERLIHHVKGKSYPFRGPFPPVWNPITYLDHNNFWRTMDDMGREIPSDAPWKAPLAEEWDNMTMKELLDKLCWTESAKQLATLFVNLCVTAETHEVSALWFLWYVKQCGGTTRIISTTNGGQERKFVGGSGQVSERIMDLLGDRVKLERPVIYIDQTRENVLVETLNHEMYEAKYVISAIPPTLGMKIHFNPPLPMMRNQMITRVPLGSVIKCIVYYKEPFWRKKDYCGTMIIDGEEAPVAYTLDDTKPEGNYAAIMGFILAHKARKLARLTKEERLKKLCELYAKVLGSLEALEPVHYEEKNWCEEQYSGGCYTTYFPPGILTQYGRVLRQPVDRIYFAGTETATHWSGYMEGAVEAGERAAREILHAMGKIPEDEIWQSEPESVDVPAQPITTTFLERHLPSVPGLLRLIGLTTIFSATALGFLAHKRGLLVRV

Homo sapiens = species: Homo sapiens; assay: Selectivity index, ratio of IC50 for human recombinant MAO-A to IC50 for human recombinant MAO-B
[3] = Permeability of the compound at pH 7.4 after 18 hrs by PAMPA-BBB assay
[4] = biological target: T2, Amine oxidase [flavin-containing] B; assay: Time-dependent inhibition of human recombinant MAO-B at 10 uM preincubated with enzyme followed by p-tyramine hydrochloride substrate addition by Amplex red fluorescence based spectrophotometry
Procedure, shortened: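 hrMAO-B was preincubated with inhibitor at 10 µM for 0–360 min. After each preincubation, activity was measured in the standard Amplex UltraRed/tyramine/HRP fluorometric assay at 530/590 nm. Results were expressed as % of control samples versus preincubation time.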

[5] = biological target: T2, Amine oxidase [flavin-containing] B; assay: Irreversible inhibition of human recombinant MAO-B at 50 uM preincubated for 1 h followed by 100 fold enzyme dilution and p-tyramine hydrochloride substrate addition measured after 40 mins by Amplex red fluorescence based spectrophotometry

Row | IC50 [1] | IC50 [2] | Ratio IC50 (Homo sapiens) | Papp at 18 h [3] | TDI [4] | inhibition (INH) [5] | SMILES
1 | 27.4 µM | 5.2 µM | 5.3 | 45 nm/s | – | – | C#CCN(C)CCc1ccc(Cc2cn(C)nn2)cc1
2 | 97.1 µM | 3.5 µM | 27.7 | 156 nm/s | Active | Active | C#CCN(C)CCc1cn(Cc2ccccc2)nn1
3 | 0.5 µM | 0.6 µM | 0.9 | 148 nm/s | – | – | C#CCN(C)Cc1ccc(Cc2cn(C)nn2)cc1
4 | – | – | – | 1 to 9 nm/s | – | – | CCn1cc(C(=O)O)c(=O)c2cc(F)c(N3CCNCC3)cc21 [NORFLOXACIN]
5 | < 300 µM | 94.7 µM | < 3.2 | 299 nm/s | – | – | C#CCN(C)Cc1nnn(C)c1CCCC
6 | – | – | – | 88 to 138 nm/s | – | – | CN(C)CCCN1c2ccccc2Sc2ccccc21 [PROMAZINE]
7 | 2.1 µM | 65 µM | 0.03 | 156 nm/s | – | – | C#CCN(C)Cc1cccc(Cc2cn(C)nn2)c1
8 | 56.1 µM | 173 µM | 0.3 | 148 nm/s | – | – | C#CCN(C)CCc1cn(CCc2ccccc2)nn1
9 | 17.3 µM | 156 µM | 0.1 | 214 nm/s | – | – | C#CCN(C)CCc1nnn(-c2ccccc2)c1CCCC
10 | 135 µM | 249 µM | 0.5 | – | – | – | C#CCN(C)Cc1cn(CC)nn1
11 | – | – | – | < 7.8 nm/s | – | – | CCn1cc(C(=O)O)c(=O)c2cc(F)c(N3CCNC(C)C3)c(F)c21 (stereo not given) [LOMEFLOXACIN]
12 | – | – | – | 19.3 to 25 nm/s | – | – | CN1C(C(=O)Nc2ccccn2)=C(O)c2ccccc2S1(=O)=O [PIROXICAM]
13 | – | – | – | 53 to 65 nm/s | – | – | Clc1cccc(Cl)c1N=C1NCCN1 [CLONIDINE]
14 | > 500 µM | 129 µM | > 3.9 | 23 nm/s | – | – | C#CCN(C)Cc1cn(Cc2ccccc2)nn1
15 | 47 µM | 134 µM | 0.4 | 200 nm/s | – | – | C#CCN(C)CCc1nnn(C(C)c2ccccc2)c1C (stereo not given)
16 | 7.5 µM | 213 µM | 0.04 | 170 nm/s | – | – | C#CCN(C)CCc1nnn(-c2ccccc2)c1CC
17 | 267 µM | 105 µM | 2.6 | – | – | – | C#CCN(C)Cc1nnn(CC)c1C
18 | 26.1 µM | 157 µM | 0.2 | 172 nm/s | – | – | C#CCN(C)CCc1nnn(-c2ccccc2)c1CCC
19 | > 500 µM | 11.2 µM | > 44.6 | 6 nm/s | – | – | C#CCN(C)Cc1cn(CCc2ccccc2)nn1
20 | – | – | – | 120 to 178 nm/s | – | – | CNCCCN1c2ccccc2CCc2ccccc21 [DESIPRAMINE]

Row | SMILES | IC50 [1] | IC50 [2] | Ratio IC50 (Homo sapiens) | Papp at 18 h [3] | TDI [4] | inhibition (INH) [5]
21 | C#CCN(C)CCc1cn(CC)nn1 | 554 µM | 374 µM | 1.5 | – | – | –
22 | CN/C(=N/CCSCc1nc[nH]c1C)NC#N [CIMETIDINE] | – | – | – | < 7 nm/s | – | –
23 | CC(=O)[C@H]1CC[C@H]2[C@@H]3CCC4=CC(=O)CC[C@]4(C)[C@H]3CC[C@]12C [PROGESTERONE] | – | – | – | 93 to 168 nm/s | – | –
24 | C#CCN(C)CCc1nnn(CC)c1C | 91.2 µM | 238 µM | 0.4 | – | – | –

Source: ChEMBL document CHEMBL4477223, “Design, synthesis and biological evaluation of N-methyl-N-[(1,2,3-triazol-4-yl)alkyl]propargylamines as novel monoamine oxidase B inhibitors” (Bioorg Med Chem, 2016)
